# Data from ChEMBL document CHEMBL3286367, “Synthesis of new class of spirocarbocycle derivatives by multicomponent domino reaction and their evaluation for antimicrobial, anticancer activity and molecular docking studies” (2014).
# Calls of active or inactive are those of the source. No cut-off for these calls is given here.
# Legend:
# [1] = system: Micrococcus luteus; assay: Antimicrobial activity against Micrococcus luteus MTCC 106 assessed as absence of visible growth after 48 to 72 hrs; format: functional
# [2] = system: Staphylococcus aureus; assay: Antimicrobial activity against methicillin-resistant Staphylococcus aureus assessed as zone of inhibition at 1 mg/disc after 24 hrs incubation by disc diffusion assay; format: functional
# Summary of the method: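 Inoculum grown in Mueller Hinton broth 24 h at 37°C, swabbed onto Mueller Hinton agar and dried 10 min. Discs loaded at 1 mg/disc, then 30 min at room temperature for diffusion. Plates incubated 24 h at 37°C. Solvent negative control; streptomycin positive control. Zone of inhibition read in mm; experiment done twice.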
# [3] = system: Shigella flexneri; assay: Antimicrobial activity against Shigella flexneri MTCC 1457 assessed as zone of inhibition at 1 mg/disc after 24 hrs incubation by disc diffusion assay; format: functional
# Summary of the method: (§1)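 Inocula grown in Mueller Hinton broth for 24 h at 37 °C and swabbed onto Mueller Hinton agar. Discs carried 1 mg compound each and stood 30 min at room temperature before 24 h incubation at 37 °C. Solvent as negative control. Inhibition zones recorded in mm; experiment done twice.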
# [4] = system: Staphylococcus epidermidis; assay: Antimicrobial activity against Staphylococcus epidermidis MTCC 3615 assessed as zone of inhibition at 1 mg/disc after 24 hrs incubation by disc diffusion assay; format: functional; summary of the method: as §1
# [5] = system: Proteus vulgaris; assay: Antimicrobial activity against Proteus vulgaris MTCC 1771 assessed as absence of visible growth after 24 hrs
# [6] = system: Staphylococcus aureus; assay: Antimicrobial activity against methicillin-resistant Staphylococcus aureus assessed as absence of visible growth after 48 to 72 hrs; format: functional
# Summary of the method: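 Broth two-fold serial dilution in 96-well plates, 1000 to 7.81 µg/mL, compound dissolved in DMSO (2%). Inoculum grown in Mueller Hinton broth 24 h at 37°C. Streptomycin positive control. 5 µl of tested broth plated on MHA; MIC is the lowest concentration inhibiting visible growth on agar.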
# [7] = system: Salmonella typhimurium; assay: Antimicrobial activity against Salmonella typhimurium MTCC 1251 assessed as zone of inhibition at 1 mg/disc after 24 hrs incubation by disc diffusion assay; format: functional, Salmonella enterica subsp. enterica serovar Typhimurium; summary of the method: as §1
# [8] = system: Malassezia pachydermatis; assay: Antifungal activity against Malassezia pachydermatis assessed as zone of inhibition at 1 mg/disc after 48 hrs incubation by disc diffusion assay; format: functional
# Summary of the method: (§2)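 Disc diffusion on Mueller Hinton agar with swabbed cultures, 1 mg compound per disc. Discs stood 30 min at room temperature for diffusion, then plates incubated 48 h at 28 °C. Solvent as negative control. Yeast pre-grown in Sabouraud dextrose broth at 28 °C for 48-72 h; filamentous fungal spores came from SDA slants grown 10 days at 28 °C. Zone diameters in mm; run twice.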
# [9] = system: Klebsiella pneumoniae; assay: Antimicrobial activity against Klebsiella pneumonia MTCC 109 assessed as absence of visible growth after 48 to 72 hrs; format: functional
# [10] = system: Staphylococcus aureus; assay: Antimicrobial activity against Staphylococcus aureus MTCC 96 assessed as zone of inhibition at 1 mg/disc after 24 hrs incubation by disc diffusion assay; format: functional; summary of the method: as §1
# [11] = system: Proteus vulgaris; assay: Antimicrobial activity against Proteus vulgaris MTCC 1771 assessed as zone of inhibition at 1 mg/disc after 24 hrs incubation by disc diffusion assay; format: functional; summary of the method: as §1
# [12] = system: Salmonella typhimurium; assay: Antimicrobial activity against Salmonella typhimurium MTCC 1251 assessed as absence of visible growth after 48 to 72 hrs; format: functional, Salmonella enterica subsp. enterica serovar Typhimurium; details: Salmonella enterica
# [13] = system: Shigella flexneri; assay: Antimicrobial activity against Shigella flexneri MTCC 1457 assessed as absence of visible growth after 24 hrs
# [14] = system: Klebsiella aerogenes; assay: Antimicrobial activity against Enterobacter aerogenes MTCC 111 assessed as zone of inhibition at 1 mg/disc after 24 hrs incubation by disc diffusion assay; format: functional; summary of the method: as §1
# [15] = system: Micrococcus luteus; assay: Antimicrobial activity against Micrococcus luteus MTCC 106 assessed as zone of inhibition at 1 mg/disc after 24 hrs incubation by disc diffusion assay; format: functional; summary of the method: as §1
# [16] = system: Staphylococcus epidermidis; assay: Antimicrobial activity against Staphylococcus epidermidis MTCC 3615 assessed as absence of visible growth after 48 to 72 hrs; format: functional
# [17] = system: Staphylococcus aureus; assay: Antimicrobial activity against Staphylococcus aureus MTCC 96 assessed as absence of visible growth after 24 hrs
# [18] = system: Klebsiella pneumoniae; assay: Antimicrobial activity against Klebsiella pneumonia MTCC 109 assessed as zone of inhibition at 1 mg/disc after 24 hrs incubation by disc diffusion assay; format: functional; summary of the method: as §1
# [19] = system: Klebsiella aerogenes; assay: Antimicrobial activity against Enterobacter aerogenes MTCC 111 assessed as absence of visible growth after 48 to 72 hrs; format: functional
# [20] = system: Candida albicans; assay: Antifungal activity against Candida albicans MTCC 227 assessed as zone of inhibition at 1 mg/disc after 48 hrs incubation by disc diffusion assay; format: functional; summary of the method: as §2
# [21] = system: Klebsiella pneumoniae; assay: Antimicrobial activity against Klebsiella pneumonia MTCC 109 assessed as absence of visible growth after 24 hrs
# [22] = system: Proteus vulgaris; assay: Antimicrobial activity against Proteus vulgaris MTCC 1771 assessed as absence of visible growth after 48 to 72 hrs; format: functional
# [23] = system: A549; assay: Anticancer activity against human A549 cells assessed as cell growth inhibition at 30 ug/ml by MTT assay; format: functional; details: read-out: GI
# Summary of the method: (§3)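 A549 cells kept in DMEM with 10% FBS, 2 mM L-glutamine, penicillin/streptomycin, pH 7.2. Seeded at 5000 cells/well in medium with compound at 5–50 µg/mL. Grown at 37 °C, 5% CO2. Medium then replaced by 1 mg/mL MTT for 4 h and formazan dissolved in DMSO. Absorbance read at 540 nm; three replicate experiments.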
# [24] = system: A549; assay: Anticancer activity against human A549 cells assessed as cell growth inhibition at 10 ug/ml by MTT assay; format: functional; details: read-out: GI; summary of the method: as §3
# [25] = system: A549; assay: Anticancer activity against human A549 cells assessed as cell growth inhibition at 5 ug/ml by MTT assay; format: functional; details: read-out: GI; summary of the method: as §3
# [26] = system: A549; assay: Anticancer activity against human A549 cells assessed as cell growth inhibition at 50 ug/ml by MTT assay; format: functional; details: read-out: GI; summary of the method: as §3
# [27] = system: Staphylococcus epidermidis; assay: Antimicrobial activity against Staphylococcus epidermidis MTCC 3615 assessed as absence of visible growth after 24 hrs
# [28] = system: A549; assay: Anticancer activity against human A549 cells assessed as cell growth inhibition at 40 ug/ml by MTT assay; format: functional; details: read-out: GI; summary of the method: as §3
# [29] = system: A549; assay: Anticancer activity against human A549 cells assessed as cell growth inhibition at 20 ug/ml by MTT assay; format: functional; details: read-out: GI; summary of the method: as §3
# [30] = system: Staphylococcus aureus; assay: Antimicrobial activity against Staphylococcus aureus MTCC 96 assessed as absence of visible growth after 48 to 72 hrs; format: functional
Structure (SMILES),MIC [1],inhibition [2],inhibition zone (IZ) [3],inhibition zone (IZ) [4],inhibition [6],inhibition zone (IZ) [7],inhibition zone (IZ) [8],inhibition [10],MIC [12],MIC [13],inhibition zone (IZ) [14],inhibition zone (IZ) [15],MIC [16],inhibition [17],inhibition zone (IZ) [18],MIC [19],inhibition zone (IZ) [11],MIC [21],MIC [22],inhibition zone (IZ) [20],also measured
N#CC1=C(N)[C@]2(C(=O)Nc3ccccc32)[C@@H](c2cccc3ccccc23)[C@@H]2CCCC=C12,250 µg/mL,inactive,12 mm,15 mm,inactive,14 mm,9 mm,inactive,250 µg/mL,500 µg/mL,18 mm,10 mm,125 µg/mL,inactive,16 mm,125 µg/mL,–,–,–,–,inhibition [5]: inactive; MIC [9]: 125 µg/mL; inhibition [11]: inactive; inhibition [20]: inactive
N#CC1=C(N)[C@]2(C(=O)Nc3ccccc32)[C@@H](c2ccc(Cl)cc2)[C@@H]2CCCC=C12,1000 µg/mL,inactive,10 mm,13 mm,inactive,12 mm,11 mm,inactive,250 µg/mL,250 µg/mL,10 mm,9 mm,250 µg/mL,inactive,16 mm,250 µg/mL,17 mm,125 µg/mL,125 µg/mL,9 mm,–
N#CC1=C(N)C2(C(=O)c3ccccc3C2=O)[C@@H](c2ccc(Cl)cc2)[C@@H]2CCCCC=C12 (relative stereo),62.5 µg/mL,–,22 mm,17 mm,–,18 mm,12 mm,–,125 µg/mL,62.5 µg/mL,18 mm,21 mm,–,–,17 mm,125 µg/mL,23 mm,125 µg/mL,62.5 µg/mL,13 mm,inhibition of growth at 30 µg/mL [23]: 56.2%; inhibition zone (IZ) [2]: 21 mm; inhibition of growth at 10 µg/mL [24]: 28.1%; MIC [6]: 62.5 µg/mL; inhibition of growth at 5 µg/mL [25]: 12.1%; inhibition zone (IZ) [10]: 13 mm; inhibition of growth at 50 µg/mL [26]: 78.8%; MIC [27]: 125 µg/mL; inhibition of growth at 40 µg/mL [28]: 62.4%; inhibition of growth at 20 µg/mL [29]: 47.5%; MIC [30]: 250 µg/mL
